Laboratory results reported in PubChem BioAssay AID652255 (Vanderbilt Specialized Chemistry Center, 2013).
Active and inactive are the calls of the source. No rule for the calls is given here.

Biological target: Proteinase-activated receptor 1 (Homo sapiens) (UniProt P25116)
Test: PAR1 antagonism in human platelets, dose response, selectivity assay for PAR4 antagonist project, cell-based, CRC, P-selectin flow cytometry (AID 652255)
Settings: Washed human platelets, PAR1-AP P-selectin flow cytometry
Method in brief: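 Material – washed platelets labelled with antibody · Dosing – antagonist exposure with 0.5% DMSO final · Schedule – 5 min label, 5 min compound, 10 min agonist · Benchmarks – vehicle (DMSO) control · Signal – flow cytometry fluorescence intensity, 100,000 platelet-gated events, paraformaldehyde-fixed · Probe or stimulus – PAR1 activating peptide (PAR1-AP) as agonist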

Sequence of Proteinase-activated receptor 1 (Homo sapiens) (P25116 whole entry, looked up): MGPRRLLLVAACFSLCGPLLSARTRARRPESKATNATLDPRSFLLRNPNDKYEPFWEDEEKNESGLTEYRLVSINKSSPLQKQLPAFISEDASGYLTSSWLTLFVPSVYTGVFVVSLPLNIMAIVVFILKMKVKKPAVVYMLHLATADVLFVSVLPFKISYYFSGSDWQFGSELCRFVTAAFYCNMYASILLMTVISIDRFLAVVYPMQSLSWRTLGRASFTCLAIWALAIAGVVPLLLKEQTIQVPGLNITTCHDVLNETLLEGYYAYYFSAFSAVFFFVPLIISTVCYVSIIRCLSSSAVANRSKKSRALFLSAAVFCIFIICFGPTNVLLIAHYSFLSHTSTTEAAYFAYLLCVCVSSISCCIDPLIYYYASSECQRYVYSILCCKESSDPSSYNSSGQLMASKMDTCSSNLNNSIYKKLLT

| max inhibition (stronger effect = higher value) [%] | IC50 | Compound |
| --- | --- | --- |
| 57.1 |  | COc1ccc(COc2ccc(C(=O)NCCC(C)(C)C)cc2)cc1 |
|  | inactive | CCCOCc1c(-c2ccccc2)c2cc([N+](=O)[O-])ccc2n1C |
